Consider 59 compounds from ChEMBL document CHEMBL4316595, “Synthesis and structure-activity relationship studies of parthenolide derivatives as potential anti-triple negative breast cancer agents” (Eur J Med Chem, 2019).

The experiment relates to MDA-MB-231. Put plainly: Antiproliferative activity against human MDA-MB-231 cells measured after 72 hrs by MTT assay. The format is functional, cell-based. The note with it: MDA-MB-231, 72 h. A digest of the protocol: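 MTT antiproliferation assay on human breast cancer lines MDA-MB-231, SUM-159, MCF-7 and Bcap-37 and on mouse 4T1 breast cancer cells. IC50 values were taken from the MTT read-out. Adriamycin served as the positive control.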
The compound `C=C1C(=O)O[C@H]2[C@H]1CC/C(COC(=O)/C=C/c1ccc(Br)cc1)=C\CC[C@@]1(C)O[C@@H]21` gave an IC50 of 1.02 µM.

Compound `C=C1C(=O)O[C@H]2[C@H]1CC/C(COC(=O)/C=C/c1ccc(OC)c(OC)c1)=C\CC[C@@]1(C)O[C@@H]21` came in with an IC50 of 1.95 µM.

As for `COc1ccc(OC)c(/C=C/C(=O)OC/C2=C/CC[C@@]3(C)O[C@H]3[C@H]3OC(=O)[C@@H](C)[C@@H]3CC2)c1`, the IC50 amounted to 6.8 µM.

As to `C=C1C(=O)O[C@H]2[C@H]1CC/C(COC(=O)/C(C)=C/c1cc(OC)ccc1OC)=C\CC[C@@]1(C)O[C@@H]21`, inhibition was half-maximal at 1.76 µM (IC50).

For `C=C1C(=O)O[C@H]2[C@H]1CC/C(COC(=O)/C(=C/c1cc(OC)ccc1OC)c1ccccc1)=C\CC[C@@]1(C)O[C@@H]21`, the IC50 is 2.01 µM.

Regarding `C=C1C(=O)O[C@H]2[C@H]1CC/C(COC(=O)/C=C/c1ccccc1Br)=C\CC[C@@]1(C)O[C@@H]21`, the concentration for half-maximal inhibition (IC50) is 1.33 µM.

The compound `C=C1C(=O)O[C@H]2[C@H]1CC/C(COC(=O)/C=C/c1ccccc1F)=C\CC[C@@]1(C)O[C@@H]21` yielded an IC50 of 1.8 µM.

`C=C1C(=O)O[C@H]2[C@H]1CC/C(COC(=O)c1c(OC)cccc1OC)=C\CC[C@@]1(C)O[C@@H]21`: the IC50 amounted to 3.55 µM.

As for `C=C1C(=O)O[C@H]2[C@H]1CC/C(COC(=O)/C(=C/c1cc(OC)ccc1OC)c1ccc(OCC)cc1)=C\CC[C@@]1(C)O[C@@H]21`, the IC50 was found to be 1.87 µM.

Compound `C=C1C(=O)O[C@H]2[C@H]1CC/C(COC(=O)/C=C/c1ccc(C#N)cc1)=C\CC[C@@]1(C)O[C@@H]21` gave an IC50 of 1.8 µM.

The compound `C=C1C(=O)O[C@H]2[C@H]1CC/C(COC(=O)/C=C/c1cccc(F)c1)=C\CC[C@@]1(C)O[C@@H]21` displayed an IC50 of 1.73 µM.

Consider `C=C1C(=O)O[C@H]2[C@H]1CC/C(COC(=O)/C(=C/c1cc(OC)ccc1OC)c1ccc(Cl)cc1)=C\CC[C@@]1(C)O[C@@H]21`, for which the IC50 is 2.02 µM.

In turn, `C=C1C(=O)O[C@H]2[C@H]1CC/C(COC(=O)/C=C/c1ccccc1Cl)=C\CC[C@@]1(C)O[C@@H]21` showed an IC50 of 1.42 µM. The IC50 values of the last two compounds are within 1.5-fold of each other.

As to `C=C1C(=O)O[C@H]2[C@H]1CC/C(COC(=O)/C=C/c1ccc(OCC)cc1)=C\CC[C@@]1(C)O[C@@H]21`, the IC50 was determined as 1.58 µM.

With `C=C1C(=O)O[C@H]2[C@H]1CC/C(COC(=O)CCc1c(OC)cccc1OC)=C\CC[C@@]1(C)O[C@@H]21`, 2.3 µM corresponded to half-maximal inhibition (IC50).

Regarding `C=C1C(=O)O[C@H]2[C@H]1CC/C(COC(=O)/C=C/c1ccc(C)cc1)=C\CC[C@@]1(C)O[C@@H]21`, the IC50 was determined as 2.27 µM.

The compound `C=C1C(=O)O[C@H]2[C@H]1CC/C(COC(=O)/C(=C/c1cc(OC)ccc1OC)CC)=C\CC[C@@]1(C)O[C@@H]21` yielded a 50% inhibitory concentration (IC50) of 2.25 µM.

For the compound `C=C1C(=O)O[C@H]2[C@H]1CC/C(COC(=O)/C=C/c1cc(OC)c(OC)cc1OC)=C\CC[C@@]1(C)O[C@@H]21`, half-maximal inhibition (IC50) required 1.02 µM.

For `C=C1C(=O)O[C@H]2[C@H]1CC/C(COC(=O)/C=C/c1cccc(OC)c1)=C\CC[C@@]1(C)O[C@@H]21`, the IC50 is 1.84 µM. This IC50 lies about 1.8-fold higher than the previous one.

On to `COc1cccc(OC)c1/C=C/C(=O)OC/C1=C/CC[C@@]2(C)O[C@H]2[C@H]2OC(=O)[C@@H](C)[C@@H]2CC1`, for which the IC50 was found to be 7.6 µM.

The compound `C=C1C(=O)O[C@H]2[C@H]1CC/C(COC(=O)/C=C/c1cccc(C)c1)=C\CC[C@@]1(C)O[C@@H]21` yielded a half-maximal inhibitory concentration (IC50) of 1.08 µM.

For `C=C1C(=O)O[C@H]2[C@H]1CC/C(COC(=O)/C=C/c1cc(OC)cc(OC)c1)=C\CC[C@@]1(C)O[C@@H]21`, the IC50 amounted to 2.02 µM.

The compound `C=C1C(=O)O[C@H]2[C@H]1CC/C(COC(=O)/C=C/c1ccc(F)cc1)=C\CC[C@@]1(C)O[C@@H]21` yielded a concentration for half-maximal inhibition (IC50) of 1.32 µM. Compared with the last compound, the IC50 is about 1.5-fold lower.

`C=C1C(=O)O[C@H]2[C@H]1CC/C(COC(=O)/C=C/c1ccc(O)cc1)=C\CC[C@@]1(C)O[C@@H]21` gave an IC50 of 1.89 µM.

As to `C=C1C(=O)O[C@H]2[C@H]1CC/C(COC(=O)/C(=C/c1cc(OC)ccc1OC)CCC)=C\CC[C@@]1(C)O[C@@H]21`, 7.53 µM corresponded to half-maximal inhibition (IC50).

`C=C1C(=O)O[C@H]2[C@H]1CC/C(COC(=O)/C=C/c1ccco1)=C\CC[C@@]1(C)O[C@@H]21` showed an IC50 of 2.25 µM. Against the preceding compound, the IC50 is about 3.3-fold lower.

`C=C1C(=O)O[C@H]2[C@H]1CC/C(COC(=O)/C(=C/c1cc(OC)ccc1OC)c1ccc(SC)cc1)=C\CC[C@@]1(C)O[C@@H]21` returned an IC50 of 1.87 µM.

`C=C1C(=O)O[C@H]2[C@H]1CC/C(COC(=O)/C=C/c1ccc(O)c(OC)c1)=C\CC[C@@]1(C)O[C@@H]21` gave an IC50 of 2.01 µM. This IC50 and that of the compound before are within 1.5-fold of each other.

For the compound `C=C1C(=O)O[C@H]2[C@H]1CC/C(COC(=O)/C=C/c1c(Cl)cccc1Cl)=C\CC[C@@]1(C)O[C@@H]21`, the midpoint of inhibition, the IC50, lay at 1.59 µM.

Take `C=C1C(=O)O[C@H]2[C@H]1CC/C(COC(=O)/C=C/c1ccc(OC)c(OC)c1OC)=C\CC[C@@]1(C)O[C@@H]21`: the IC50 is 1.77 µM.

The compound `C=C1C(=O)O[C@H]2[C@H]1CC/C(COC(=O)/C=C/c1ccncc1)=C\CC[C@@]1(C)O[C@@H]21` had an IC50 of 2.79 µM. This IC50 lies about 1.6-fold higher than the previous one.

As for `C=C1C(=O)O[C@H]2[C@H]1CC/C(COC(=O)/C=C/c1c(Br)cccc1Br)=C\CC[C@@]1(C)O[C@@H]21`, the IC50 was found to be 1.5 µM.

`C=C1C(=O)O[C@H]2[C@H]1CC/C(COC(=O)/C=C/c1ccc(OC)cc1)=C\CC[C@@]1(C)O[C@@H]21` registered an IC50 of 1.73 µM.

The compound `C=C1C(=O)O[C@H]2[C@H]1CC/C(COC(=O)/C=C/c1ccc3ccccc3c1)=C\CC[C@@]1(C)O[C@@H]21` came in with an IC50 of 1.48 µM.

The compound `C=C1C(=O)O[C@H]2[C@H]1CC/C(COC(=O)/C(=C/c1cc(OC)ccc1OC)c1ccc(OC)cc1)=C\CC[C@@]1(C)O[C@@H]21` displayed a concentration for half-maximal inhibition (IC50) of 2.51 µM.

Compound `C=C1C(=O)O[C@H]2[C@H]1CC/C(COC(=O)/C=C/c1cccc(Cl)c1)=C\CC[C@@]1(C)O[C@@H]21` showed a 50% inhibitory concentration (IC50) of 1.78 µM. This IC50 and that of the compound before are within 1.5-fold of each other.

The compound `COC(=O)/C=C/c1c(OC)cccc1OC` showed an IC50 above 20 µM.

Turning to `C=C1C(=O)O[C@H]2[C@H]1CC/C(COC(=O)/C(=C/c1cc(OC)ccc1OC)c1ccc(Br)cc1)=C\CC[C@@]1(C)O[C@@H]21`, the IC50 came to 2.01 µM.

As for `C=C1C(=O)O[C@H]2[C@H]1CC/C(COC(=O)/C=C/c1ccccn1)=C\CC[C@@]1(C)O[C@@H]21`, the IC50 was 2.29 µM.

`C=C1C(=O)O[C@H]2[C@H]1CC/C(COC(=O)/C(=C/c1cc(OC)ccc1OC)c1ccc(C)cc1)=C\CC[C@@]1(C)O[C@@H]21`: the IC50 was 2.95 µM.

For `C=C1C(=O)O[C@H]2[C@H]1CC/C(COC(=O)/C=C/c1cccc(OC)c1OC)=C\CC[C@@]1(C)O[C@@H]21`, half-maximal inhibition (IC50) required 1.74 µM.

In the case of `C=C1C(=O)O[C@H]2[C@H]1CC/C(COC(=O)/C=C/c1cccs1)=C\CC[C@@]1(C)O[C@@H]21`, the IC50 is 1.8 µM.

Regarding `C=C1C(=O)O[C@H]2[C@H]1CC/C(COC(=O)/C(=C/c1cc(OC)ccc1OC)c1ccc(C(F)(F)F)cc1)=C\CC[C@@]1(C)O[C@@H]21`, the IC50 was 1.98 µM.

`C=C1C(=O)O[C@H]2[C@H]1CC/C(COC(=O)/C=C/c1ccccc1C)=C\CC[C@@]1(C)O[C@@H]21` came in with an IC50 of 1.79 µM. The IC50 values of the last two compounds are within 1.5-fold of each other.

Regarding `C=C1C(=O)O[C@H]2[C@H]1CC/C(COC(=O)CCc1cc(OC)ccc1OC)=C\CC[C@@]1(C)O[C@@H]21`, the IC50 worked out at 1.88 µM.

`C=C1C(=O)O[C@H]2[C@H]1CC/C(COC(=O)/C=C/c1ccc(Cl)cc1)=C\CC[C@@]1(C)O[C@@H]21` gave an IC50 of 1.22 µM.

Compound `C=C1C(=O)O[C@H]2[C@H]1CC/C(COC(=O)/C=C/c1cccc(Br)c1)=C\CC[C@@]1(C)O[C@@H]21` displayed a half-maximal inhibitory concentration (IC50) of 1.64 µM.

For `C=C1C(=O)O[C@H]2[C@H]1CC/C(COC(=O)/C=C/c1ccc(C(C)C)cc1)=C\CC[C@@]1(C)O[C@@H]21`, inhibition was half-maximal at 1.33 µM (IC50).

Regarding `C=C1C(=O)O[C@H]2[C@H]1CC/C(COC(=O)/C=C/c1c(OC)cc(OC)cc1OC)=C\CC[C@@]1(C)O[C@@H]21`, inhibition was half-maximal at 1.09 µM (IC50). The IC50 values of the last two compounds are within 1.5-fold of each other.

On to `C=C1C(=O)O[C@H]2[C@H]1CC/C(COC(=O)/C=C/c1c(F)cccc1F)=C\CC[C@@]1(C)O[C@@H]21`, for which the IC50 turned out to be 1.59 µM. This IC50 and that of the compound before are within 1.5-fold of each other.

The compound `C=C1C(=O)O[C@H]2[C@H]1CC/C(CO)=C\CC[C@@]1(C)O[C@@H]21` gave an IC50 of 5.59 µM.

Compound `C=C1C(=O)O[C@H]2[C@H]1CC/C(COC(=O)/C=C/c1cccnc1)=C\CC[C@@]1(C)O[C@@H]21` came in with an IC50 of 3.27 µM. Compared with the last compound, the IC50 is about 1.7-fold lower.

`COC(=O)/C=C/c1cc(OC)ccc1OC` came in with a concentration for half-maximal inhibition (IC50) above 50 µM.

Consider `C=C1C(=O)O[C@H]2[C@H]1CC/C(COC(=O)/C=C/c1ccc(C(F)(F)F)cc1)=C\CC[C@@]1(C)O[C@@H]21`, for which the IC50 was 2.52 µM.

Take `C=C1C(=O)O[C@H]2[C@H]1CC/C(COC(=O)/C=C/c1ccc([N+](=O)[O-])cc1)=C\CC[C@@]1(C)O[C@@H]21`: the IC50 worked out at 1.93 µM.

With `C=C1C(=O)O[C@H]2[C@H]1CC/C(COC(=O)/C=C/c1ccc(OC(C)=O)cc1)=C\CC[C@@]1(C)O[C@@H]21`, inhibition was half-maximal at 1.15 µM (IC50). This IC50 lies about 1.7-fold lower than the previous one.

`C=C1C(=O)O[C@H]2[C@H]1CC/C(COC(=O)/C=C/c1ccc3c(c1)OCO3)=C\CC[C@@]1(C)O[C@@H]21` registered an IC50 of 1.8 µM.

Compound `C=C1C(=O)O[C@H]2[C@H]1CC/C(COC(=O)/C(C#N)=C/c1cc(OC)ccc1OC)=C\CC[C@@]1(C)O[C@@H]21` had an IC50 of 2.35 µM.

Regarding `C=C1C(=O)O[C@H]2[C@H]1CC/C(COC(=O)/C(=C/c1cc(OC)ccc1OC)c1ccc(F)cc1)=C\CC[C@@]1(C)O[C@@H]21`, inhibition was half-maximal at 1.96 µM (IC50). The IC50 values of the last two compounds are within 1.5-fold of each other.
